{"data": "Assay results of several laboratories", "target": "MAP/microtubule affinity-regulating kinase 3 (MARK3, Homo sapiens, UniProt P27448)"}
{"SMILES": "CNc1cc(Oc2cc(C(=O)Nc3cc(N4CCN(C)CC4)cc(C(F)(F)F)c3)ccc2C)ncn1", "test": "target engagement in cells, inhibitor, chemoproteomics", "test system": "Huh-7", "conditions": "1 µM", "endpoint": "inhibition", "result": "-18.5%"}
{"SMILES": "NS(=O)(=O)c1ccc(CNc2nc(Nc3cccc(CN4CCOCC4)c3)ncc2C2CC2)cc1", "test": "enzyme activity, inhibitor, radiometric", "conditions": "1 µM", "endpoint": "remaining activity", "result": "109%"}
{"SMILES": "COc1cc2ncnc(Nc3ccc(Oc4ccccc4)c(C)c3C)c2cc1OC", "test": "enzyme activity, inhibitor", "conditions": "1 µM", "endpoint": "inhibition", "result": "-4%"}
{"SMILES": "O=C(Nc1cnn(-c2csc(C(=O)NC3COC3)c2)c1)Nc1ccccc1Cl", "test": "enzyme activity, inhibitor", "conditions": "5 µM", "endpoint": "remaining activity", "result": "98.2%"}
{"SMILES": "O=C1NC(=O)c2cc(Nc3ccc(F)cc3)c(Nc3ccc(F)cc3)cc21", "test": "cell-free assay", "conditions": "0.5 µM", "endpoint": "remaining signal", "result": "90.8%"}
{"SMILES": "FC(F)(F)Oc1cccc(-c2cnc3ccc(-c4ccncc4)nn23)c1", "test": "enzyme activity, inhibitor, radiometric", "conditions": "1 µM", "endpoint": "activity vs control", "result": "91%"}
{"SMILES": "Cn1nc(C(F)(F)F)cc1-c1cnc(N2CCc3cc(S(=O)(=O)Nc4c(F)cc(Cl)cc4F)cc(N4CCCC4=O)c32)nc1", "test": "binding, competition with immobilised ligand", "conditions": "1 µM", "endpoint": "remaining binding", "result": "12%"}
{"SMILES": "Cc1nn(CC(F)(F)F)cc1Nc1nccc(NCCCNC(=O)C2CCC2)n1", "test": "enzyme activity, inhibitor, radiometric", "conditions": "1 µM", "endpoint": "remaining activity", "result": "126%"}
{"SMILES": "CN(C)C(=O)Cn1cc(-c2nc(C3(c4ccc(-c5cnc(N)nc5)cc4)CC3)no2)cn1", "test": "cell-free assay, competition with immobilised ligand", "conditions": "1 µM", "endpoint": "remaining binding", "result": "100%"}
{"SMILES": "O=C(NCCCNc1ccnc(Nc2cccc(NC(=O)N3CCCC3)c2)n1)C1CCC1", "test": "enzyme activity, inhibitor, radiometric", "conditions": "1 µM", "endpoint": "remaining activity", "result": "92%"}
{"SMILES": "O=C1Nc2ccc(Cl)cc2C1=Cc1cc(Cl)c(O)c(Cl)c1", "test": "cell-free assay", "conditions": "0.5 µM", "endpoint": "remaining signal", "result": "81.1%"}
{"SMILES": "NS(=O)(=O)c1ccc(CNc2nc(Nc3cccc(NC(=O)N4CCCC4)c3)ncc2Br)cc1", "test": "enzyme activity, inhibitor, radiometric", "conditions": "1 µM", "endpoint": "remaining activity", "result": "63%"}
{"SMILES": "Nc1c(C(=O)NCc2ccc(C(=O)NCCCC3CCCCC3)cc2)cnn1-c1ccccc1", "test": "cell-free assay, competition with immobilised ligand", "conditions": "0.1 µM", "endpoint": "remaining binding", "result": "78%"}
{"SMILES": "CS(=O)(=O)CCNCc1ccc(-c2ccc3ncnc(Nc4ccc(OCc5cccc(F)c5)c(Cl)c4)c3c2)o1", "test": "cell-free assay", "conditions": "0.5 µM", "endpoint": "remaining signal", "result": "95.9%"}
{"SMILES": "CCCCNc1ncc2c(-c3ccc(F)cc3)nn(C[C@H]3CC[C@H](N)CC3)c2n1", "test": "target engagement in cells, inhibitor, chemoproteomics", "conditions": "20 mM", "endpoint": "inhibition", "result": "33.9%"}
{"SMILES": "O=C(Nc1cccc(Nc2ncc(Br)c(NCCc3cnc[nH]3)n2)c1)N1CCCC1", "test": "enzyme activity, inhibitor, radiometric", "conditions": "1 µM", "endpoint": "remaining activity", "result": "-1%"}
{"SMILES": "CC/C(=N\\NC(=O)NCc1cccc(O)c1)c1ccc(O)c(C)c1O", "test": "enzyme activity, inhibitor", "conditions": "0.1 µM", "endpoint": "inhibition", "result": "-16.8%"}
{"SMILES": "NS(=O)(=O)c1ccc(CNc2ccnc(Nc3cccc(CN4CCOCC4)c3)n2)cc1", "test": "enzyme activity, inhibitor, radiometric", "conditions": "1 µM", "endpoint": "remaining activity", "result": "113%"}
{"SMILES": "Cc1cc(C)c(-n2ccn3nc(-c4cccnc4)cc23)cc1NC(=O)c1cc(C#N)cc(S(F)(F)(F)(F)F)c1", "test": "cell-free assay, competition with immobilised ligand", "conditions": "0.1 µM", "endpoint": "remaining binding", "result": "85.1%"}
{"SMILES": "Oc1ccc(-c2nc(-c3ccncc3)c(-c3ccc(F)cc3)[nH]2)cc1", "test": "cell-free assay", "conditions": "0.5 µM", "endpoint": "remaining signal", "result": "105%"}
{"SMILES": "c1cc(CN2CCOCC2)cc(Nc2ncc(C3CC3)c(NCCc3c[nH]cn3)n2)c1", "test": "enzyme activity, inhibitor, radiometric", "conditions": "1 µM", "endpoint": "remaining activity", "result": "0%"}
{"SMILES": "O=C(Nc1cnc(Oc2ccc(F)cc2)nc1)N1CCc2ncccc2[C@@H]1c1ccc(F)cc1", "test": "cell-free assay, competition with immobilised ligand", "conditions": "1 µM", "endpoint": "remaining binding", "result": "100%"}
{"SMILES": "CS(=O)(=O)Nc1cccc(-c2csc(NC(=O)CSc3nc4nccnc4c(=O)n3CCc3ccccc3)n2)c1", "test": "enzyme activity, inhibitor", "conditions": "10 µM", "endpoint": "inhibition", "result": "1%"}
{"SMILES": "O=C(NS(=O)(=O)c1ccc(NCC2CCOCC2)c([N+](=O)[O-])c1)c1ccc(N2CCN(Cc3ccc(C(F)(F)F)cc3-c3ccc(Cl)cc3)CC2)cc1Oc1cnc2[nH]ccc2c1", "test": "cell-free assay, competition with immobilised ligand", "conditions": "1 µM", "endpoint": "remaining binding", "result": "100%"}
{"SMILES": "CNc1cccc2cc(C(=O)Nc3ccc(C(=O)O)cc3)c(=O)[nH]c12", "test": "enzyme activity, inhibitor", "conditions": "10 µM", "endpoint": "inhibition", "result": "-10%"}
{"SMILES": "CCS(=O)(=O)c1cc2cc(C[C@](O)(CC(C)(C)c3ccc(F)cc3C(N)=O)C(F)(F)F)[nH]c2cn1", "test": "cell-free assay, competition with immobilised ligand", "conditions": "1 µM", "endpoint": "remaining binding", "result": "100%"}
{"SMILES": "Nc1ncnc2occ(-c3ccc(NC(=O)Nc4cc(C(F)(F)F)ccc4F)cc3)c12", "test": "cell-free assay, inhibitor", "conditions": "20 µM", "endpoint": "remaining signal", "result": "15%"}
{"SMILES": "C[C@H](c1ccnc(Nc2nc3ccc(-c4cc(N(C)C)ncn4)cc3[nH]2)c1)N1CCN(C(=O)CC(F)(F)F)CC1", "test": "cell-free assay, competition with immobilised ligand", "conditions": "0.1 µM", "endpoint": "remaining binding", "result": "100%"}
{"SMILES": "O=C(NCCCNc1nc(Nc2cccc(NC(=O)N3CCCC3)c2)ncc1I)c1cccs1", "test": "enzyme activity, inhibitor, radiometric", "conditions": "1 µM", "endpoint": "remaining activity", "result": "-4%"}
